Active and inactive are the calls of the source. The calls are words filed in the database; no cut-off is given here.
Assays:
Heat shock protein HSP90 [1] = target: T1, Heat shock protein HSP90 (Homo sapiens, UniProt P07900+P08238); assay: Binding affinity to recombinant […] HSP90 N-terminal domain (9 to 236 residues) (unknown origin) expressed in Escherichia coli BL21 (DE3) at 200 uM by NMR spectra analysis
Heat shock protein HSP90 [2] = target: T1, Heat shock protein HSP90; assay: Binding affinity to recombinant full-length 15N-labelled HSP90 N-terminal domain (9 to 236 residues) (unknown origin) expressed in Escherichia coli BL21 (DE3) at 250 to 500 uM by 15N 1H HSQC spectra analysis
HCT-116 [3] = assay: Antitumor activity against human HCT116 cells xenografted in BALB/c mouse assessed as reduction in tumor cells at 80 mg/kg, po administered once daily for 21 days measured post-last dose by H and E staining-based imaging analysis; type: functional, organism-based
In short: (§1)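 1×10^7 HCT116 cells mixed 3:1 with Matrigel were injected into the flanks of 6-week-old BALB/c nude mice, which were randomised into groups. Dosing started at mean tumour volume 125 mm³: daily oral gavage for 21 days in 0.9% saline with 5% DMSO at 40 or 80 mg/kg. Tumour volume measured daily by calipers (length×width²/2); n = 6. Tumours fixed in 4% formaldehyde, paraffin-embedded, 4 µm H&E sections.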

HCT-116 [4] = assay: Antitumor activity against human HCT116 cells xenografted in BALB/c mouse assessed as tumor growth inhibition at 40 mg/kg, po administered once daily for 21 days; type: functional, organism-based; in short: as §1
Mus musculus [5] = assay: In vivo inhibition of HSP90-CDC37 protein-protein interaction in human HCT116 cells xenografted BALB/c mouse assessed as reduction in CDK4 level at 40 mg/kg, po administered once daily for 21 days measured post-last dose by immunohistochemical analysis; type: functional, organism-based
In short: (§2)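 Tumours from the 21-day daily oral xenograft study (40 or 80 mg/kg) were formalin-fixed and cut into 4 µm paraffin sections. Peroxidase quenched with 3% H₂O₂; antigen retrieval by boiling in 10 mM citrate, pH 6.0. Blocked with 3% BSA; anti-CDK4 at 4 °C overnight; secondary 20 min at 37 °C. DAB detection, haematoxylin counterstain, viewed at 200×.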

HCT-116 [6] = assay: Antitumor activity against human HCT116 cells xenografted in BALB/c mouse assessed as reduction in tumor cells at 40 mg/kg, po administered once daily for 21 days measured post-last dose by H and E staining-based imaging analysis; type: functional, organism-based; in short: as §1
Mus musculus [7] = assay: In vivo inhibition of HSP90-CDC37 protein-protein interaction in human HCT116 cells xenografted BALB/c mouse assessed as reduction in CDK4 level at 80 mg/kg, po administered once daily for 21 days measured post-last dose by immunohistochemical analysis; type: functional, organism-based; in short: as §2
Heat shock protein HSP90 [8] = target: T1, Heat shock protein HSP90; assay: Binding affinity to recombinant […] HSP90 N-terminal domain (9 to 236 residues) (unknown origin) expressed in Escherichia coli BL21 (DE3) assessed as change in melting temperature by SYPRO dye based thermal shift assay
In short: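 Hsp90 N-terminal domain (10 µM) mixed with compound at 200, 100, 50 or 10 µM in 1× PBS, pH 8.0, with 6× SYPRO Orange. Heated from room temperature to 99 °C at 1 °C/min; fluorescence read at 492 nm excitation and 610 nm emission.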

Heat shock protein HSP90 [9] = target: T1, Heat shock protein HSP90; assay: Binding affinity to recombinant […] HSP90 N-terminal domain (9 to 236 residues) (unknown origin) expressed in Escherichia coli BL21 (DE3) at 100 uM by STD NMR spectra analysis
In short: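 STD NMR: 100 µM compound with 5 µM Hsp90 in 20 mM sodium phosphate, 150 mM NaCl, 5% DMSO, pH 7.4. Three independent experiments.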

[10] = target: T2, Heat shock protein HSP 90-beta/Hsp90 co-chaperone Cdc37 (Homo sapiens) (UniProt P08238+Q16543); assay: Inhibition of His-tagged HSP90/GST-tagged Cdc37 (unknown origin) protein-protein interaction at 100 uM measured after 1 hr by HTRF assay relative to control; type: protein-complex assay
In short: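 His-Hsp90 and GST-Cdc37 were premixed at a final 80 nM in PBS with 200 mM KF, pH 7.4. Compound was added and the mix incubated 1 h at 37 °C, then read by HTRF. Inhibition rate was taken at 100 μM compound.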

[11] = target: Heat shock protein HSP 90-alpha (Homo sapiens, UniProt P07900); assay: Binding affinity to recombinant human full-length HSP90alpha by surface plasmon resonance analysis
Heat shock protein HSP90 [12] = target: T1, Heat shock protein HSP90; assay: Inhibition of recombinant full-length HSP90 ATPase activity N-terminal domain (9 to 236 residues) (unknown origin) expressed in Escherichia coli BL21 (DE3) measured after 1 hr by ADP hunter plus assay
[13] = target: T2, Heat shock protein HSP 90-beta/Hsp90 co-chaperone Cdc37 (Homo sapiens); assay: Inhibition of HSP90-CDC37 protein-protein interaction in human HCT116 cells up to 1 uM measured after 12 hrs by coimmunoprecipitation-based Western blot assay; type: cell-based
In short: (§3)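 HCT116 cells grown to ~90% confluence in 10 cm dishes, exposed to compound or DMSO for 12 h, then washed with ice-cold PBS and lysed in RIPA buffer (50 mM Tris, 150 mM NaCl, 1% NP-40, protease inhibitors, pH 7.4) for 1 h on ice. Hsp90 was immunoprecipitated with protein A/G magnetic beads over 3 h. Western blots probed Hsp90, Cdc37 and CDK4.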

[14] = Toxicity in human HCT116 cells xenografted BALB/c mouse assessed as body weight loss at 40 to 80 mg/kg, po administered once daily for 21 days measured at 3 days interval during compound dosing; type: organism-based; conditions: in vivo
In short: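 BALB/c nude mice (6 weeks old) carried flank HCT116 xenografts (1×10^7 cells with Matrigel, 3:1). Dosing started at mean tumor volume 125 mm³: oral 40 or 80 mg/kg daily for 21 days, vehicle 0.9% saline with 5% DMSO. Body weight was recorded every 3 days; n = 6.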

[15] = Toxicity in human HCT116 cells xenografted BALB/c mouse assessed as effect on spleen at 40 to 80 mg/kg, po administered once daily for 21 days measured post-last dose by H and E staining-based imaging analysis; type: organism-based; conditions: in vivo, 504 h
In short: (§4)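 Same xenograft model in BALB/c nude mice with oral daily dosing at 40 or 80 mg/kg in 5% DMSO/saline for 21 days. After sacrifice, organs were fixed in 4% formaldehyde, paraffin-embedded, sectioned at 4 μm and H&E-stained for light-microscopy imaging.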

[16] = Toxicity in human HCT116 cells xenografted BALB/c mouse assessed as effect on liver at 40 to 80 mg/kg, po administered once daily for 21 days measured post-last dose by H and E staining-based imaging analysis; type: organism-based; conditions: in vivo, 504 h; in short: as §4
[17] = Toxicity in human HCT116 cells xenografted BALB/c mouse assessed as effect on kidney at 40 to 80 mg/kg, po administered once daily for 21 days measured post-last dose by H and E staining-based imaging analysis; type: organism-based; conditions: in vivo, 504 h; in short: as §4
[18] = Toxicity in human HCT116 cells xenografted BALB/c mouse assessed as effect on lung at 40 to 80 mg/kg, po administered once daily for 21 days measured post-last dose by H and E staining-based imaging analysis; type: organism-based; conditions: in vivo, 504 h; in short: as §4
[19] = Toxicity in human HCT116 cells xenografted BALB/c mouse assessed as effect on heart at 40 to 80 mg/kg, po administered once daily for 21 days measured post-last dose by H and E staining-based imaging analysis; type: organism-based; conditions: in vivo, 504 h; in short: as §4
[20] = test system: Heat shock protein HSP 90-alpha (Homo sapiens), P07900 [E47A]; assay: Binding affinity to recombinant […] HSP90 E47A mutant N-terminal domain (9 to 236 residues) (unknown origin) expressed in Escherichia coli BL21 (DE3) at 200 uM by NMR spectra analysis
Heat shock protein HSP90 [21] = target: T1, Heat shock protein HSP90; assay: Binding affinity to HSP90 in human HCT116 cells assessed as change in melting temperature measured after 12 hrs by CETSA; type: cell-based
In short: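 HCT116 cells near 90% confluence were treated 12 h with 20 µM compound or DMSO, then washed and resuspended in PBS. Aliquots heated 3 min at 37–75 °C, freeze-thawed three times in liquid nitrogen and centrifuged. Hsp90 detected by Western blot with β-actin reference; Tm taken from band grey levels. Three independent experiments.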

HCT-116 [22] = assay: Antitumor activity against human HCT116 cells xenografted in BALB/c mouse assessed as reduction in tumor cells at 40 to 80 mg/kg, po administered once daily for 21 days measured post-last dose by H and E staining-based imaging analysis; type: functional, organism-based; in short: as §1
[23] = test system: Heat shock protein HSP 90-alpha (Homo sapiens), P07900 [R46A]; assay: Binding affinity to recombinant […] HSP90 R46A mutant N-terminal domain (9 to 236 residues) (unknown origin) expressed in Escherichia coli BL21 (DE3) at 200 uM by NMR spectra analysis
[24] = target: T2, Heat shock protein HSP 90-beta/Hsp90 co-chaperone Cdc37 (Homo sapiens); assay: Inhibition of HSP90-CDC37 protein-protein interaction in human HCT116 cells measured after 12 hrs by coimmunoprecipitation-based Western blot assay; type: cell-based; in short: as §3
Mus musculus [25] = assay: In vivo inhibition of HSP90-CDC37 protein-protein interaction in human HCT116 cells xenografted BALB/c mouse assessed as reduction in CDK4 level at 40 to 80 mg/kg, po administered once daily for 21 days measured post-last dose by immunohistochemical analysis; type: functional, organism-based; in short: as §2
[26] = target: T2, Heat shock protein HSP 90-beta/Hsp90 co-chaperone Cdc37 (Homo sapiens); assay: Inhibition of HSP90-CDC37 protein-protein interaction in human HCT116 cells assessed as reduction in CDK4 expression up to 10 uM measured after 12 hrs by coimmunoprecipitation-based Western blot assay; type: cell-based; in short: as §3
[27] = test system: Heat shock protein HSP 90-alpha (Homo sapiens), P07900 [Q133A]; assay: Binding affinity to recombinant […] HSP90 Q133A mutant N-terminal domain (9 to 236 residues) (unknown origin) expressed in Escherichia coli BL21 (DE3) at 200 uM by NMR spectra analysis
HCT-116 [28] = assay: Antitumor activity against human HCT116 cells xenografted in po dosed BALB/c mouse assessed as tumor growth inhibition administered once daily for 21 days; type: functional, organism-based; in short: as §1

Compound | Activity (Heat shock protein HSP90 [1]) | ΔTm (Heat shock protein HSP90 [8]) [°C] | Activity (Heat shock protein HSP90 [9]) | inhibition [10] [%] | Activity [14] | Activity [15] | Activity [16] | Activity [17] | Activity [18] | Activity [19] | also measured
Cc1cc(C)c(S(=O)(=O)N(CC(=O)O)c2ccc(Nc3ccnc(N4CCCC4)n3)cc2)c(C)c1 | Active | 2.13 | Active | 72.6 | – | – | – | – | – | – | Activity (Heat shock protein HSP90 [2]): Active; Activity (HCT-116 [3]): Active; TGI (HCT-116 [4]): inactive; inhibition (Mus musculus [5]): inactive; Activity (HCT-116 [6]): inactive; inhibition (Mus musculus [7]): Active
Cc1cc(C)n(-c2nc(NN)nc(Nc3ccc(Cl)c(C(F)(F)F)c3)n2)n1 | – | – | – | – | – | – | – | – | – | – | Kd [11]: 4.98 µM
CC(C)c1cc(C(=O)N2Cc3ccc(CN4CCN(C)CC4)cc3C2)c(O)cc1O [ONALESPIB] | – | – | – | – | – | – | – | – | – | – | IC50 (Heat shock protein HSP90 [12]): 0.15 µM; inhibition [13]: inactive
Cc1cc(C)c(S(=O)(=O)N(CC(=O)O)c2ccc(Nc3ccnc(N4CCNCC4)n3)cc2)c(C)c1.Cl | – | – | – | – | Non-Toxic | Non-Toxic | Non-Toxic | Non-Toxic | Non-Toxic | Non-Toxic | –
Cc1cc(C)c(S(=O)(=O)N(CC(=O)O)c2ccc(Nc3ccnc(N4CCNCC4)n3)cc2)c(C)c1 | Active | 4.75 | Active | 97.4 | – | – | – | – | – | – | Activity [20]: inactive; ΔTm (Heat shock protein HSP90 [21]): 6.39 °C; Activity (HCT-116 [22]): Active; Activity [23]: Active; inhibition [24]: Dose-dependent effect; inhibition (Mus musculus [25]): Active; inhibition [26]: Active; Activity [27]: Active; TGI (HCT-116 [28]): Dose-dependent effect
Cc1cc(C)c(S(=O)(=O)N(CC(=O)O)c2ccc(Nc3ccnc(N4CCCC4)n3)cc2)c(C)c1.[Cl-].[Na+] | – | – | – | – | Non-Toxic | Non-Toxic | Non-Toxic | Non-Toxic | Non-Toxic | Non-Toxic | –
